The values that follow come from BindingDB's records for doi:10.1021/jm049337s (Leiden/Amsterdam Center For Drug Research, 2005).

Experiment [1] deals with T1, Adenosine receptor A1 (Homo sapiens, UniProt P30542).
T1 sequence (P30542 whole entry): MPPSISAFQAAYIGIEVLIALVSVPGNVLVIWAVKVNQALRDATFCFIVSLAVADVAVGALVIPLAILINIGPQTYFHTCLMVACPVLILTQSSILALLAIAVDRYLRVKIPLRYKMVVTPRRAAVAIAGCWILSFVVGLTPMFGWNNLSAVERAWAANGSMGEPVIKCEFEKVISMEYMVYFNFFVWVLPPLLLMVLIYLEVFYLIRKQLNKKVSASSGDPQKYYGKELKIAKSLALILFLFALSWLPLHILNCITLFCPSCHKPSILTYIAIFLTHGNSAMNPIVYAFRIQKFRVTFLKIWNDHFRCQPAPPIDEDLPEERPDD
Briefly: Association constant for [3H]CCPA binding to Adenosine A1 receptor in the presence of compound. The note with it: read-out: kon (M-1-s-1). Summed up:
(§1)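 Kinetics on membranes (30 µg) from CHO cells expressing recombinant human A1 receptors, using [3H]CCPA at 1 nM, with or without compound. Association was started by adding membranes to the radioligand. For dissociation, membranes were preloaded with radioligand for 60 min at 25 °C, then 100 µM 8-cyclopentyltheophylline was added. Bound ligand was separated by GF/B filtration and counted by scintillation; t1/2 and rate constants were derived.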

Experiment [2] concerns the target T1, Adenosine receptor A1. Kind of experiment: Dissociation constant for [3H]-CCPA binding to Adenosine A1 receptor in the presence of compound. A digest of the protocol:
as §1

As a reminder, the kon is the second-order rate constant of association. As usually defined, the koff is the first-order rate constant of dissociation. Turning to `c1ccc(-c2n/c(=N/C3CCCC3)sn2-c2ccccc2)cc1`, the on-rate constant (kon) in experiment [1] was determined as 4.16e+06 M⁻¹ s⁻¹. The off-rate (koff) in experiment [2] came out at 0.001 s⁻¹.
